This is a sample that favours compounds with a hit; in the whole collection about 4.9% have one here.
STAT3 act = IL-6 driven STAT3 reporter potentiators, primary screen, U3A cells, luciferase, luminescence, MLSCN library. IL-6 STAT3-luciferase reporter; 100% = signal with IL-6 EC80 alone. activation (% of control), % at 5.6 µM. actives 0.91% (n = 190,000). AID 871, 2007;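 active = activation above the screen-wide mean of compound activation plus 3 SD, cut at about 130% in these data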;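 also: 0% = background luminescence of wells with medium and substrate only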
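Test system: human U3A cells carrying STAT3-luciferase construct; control set: IL-6-only wells as 100% reference; timing: compound pre-incubation 1 h before IL-6, then 6 h stimulation at 37 °C; also added: IL-6 stimulus at 33 ng/mL final; evaluation: % activation versus median of IL-6-stimulated wells; detection: reporter luminescence signal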
NF-kB expr up = activators of NF-kB expression in neurons, primary screen, cell-based, HTS; human neuronal cells, NF-kB reporter expression; hits give high values; fold change at 12.5 µM; actives 1.6% (n = 190,000); in the data active = fold change above about 3.3
STAT1 activator = STAT1 signaling activators, primary screen, cell-based, HTS, luciferase reporter | NIH 3T3 STAT1-luciferase reporter, IFN-gamma, luminescence; 100% = IFN-gamma alone, no compound | activation (% of control), % at 5.5 µM | actives 2.6% (n = 200,000) | AID 932, 2007;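 active = activation above the screen-wide mean activation plus 3 SD, cut at about 130% in these data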;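 also: raw ratio to IFN-gamma control signal so 100% means no change and 0% no light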
STAT3 blocker = IL-6 driven STAT3 reporter inhibitors, primary screen, U3A cells, luciferase, luminescence, MLSCN library | IL-6 STAT3-luciferase reporter; host cell line lacks STAT1 | inhibition, % at 5.5 µM | actives 0.89% (n = 190,000) | AID 862, 2007;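 active = inhibition above the mean inhibition across all screened compounds plus 3 SD, cut at about 44% in these data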;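 also: 0% = DMSO only wells and 100% = 100 µM nifuroxazide control wells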
STAT1 inh = STAT1 signaling inhibitors, primary screen, cell-based, HTS, luciferase reporter. NIH 3T3 STAT1-luciferase reporter, IFN-gamma, luminescence. inhibition, % at 5.5 µM. actives 0.35% (n = 200,000);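 active = inhibition above a set limit, the mean inhibition across all tested compounds plus 3 SD, cut at about 34% in these data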;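 also: 0% = IFN-gamma with DMSO and 100% = IFN-gamma with 300 µM nifuroxazide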
APP 5'UTR act = activators of APP 5'UTR luciferase reporter, primary screen, SH-SY5Y cells; SH-SY5Y APP 5'UTR luciferase reporter, luminescence; zero percent = DMSO vehicle wells; activation, % at 2 µM; actives 1% (n = 190,000); AID 1276, 2008;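 active = activation above a set limit, based on mean plus 3 SD of controls, cut at about 140% in these data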
Starred values were filed as active, the others as inactive; · = no result shown.

SMILES	STAT3 act	NF-kB expr up	STAT1 activator	STAT3 blocker	STAT1 inh	APP 5'UTR act
CC(=O)Nc1ccc(-c2nc3c(C)cccc3[nH]2)cc1	118.2	3.82*	129.5*	-19.0	-31.9	169.4*
CC(C)(C)/C(COc1ccccc1[N+](=O)[O-])=N/O	99.7	1.23	97.4	8.9	0.7	-4.1
CCN(Cc1ccccc1)c1ccc(N=Nc2nn(C)c(C)c2[N+](=O)[O-])cc1	102.0	1.41	133.2*	-7.6	-36.4	27.1
Cc1nc(Nc2ccc(C(=O)O)cc2)sc1-c1ccccc1	40.6	·	131.2*	71.7*	-33.4	159.5*
c1ccc(Nc2nc(-c3ccncc3)cs2)cc1	108.7	2.09	145.3*	-6.5	-61.0	39.8
Oc1ccc(-c2nnc(SCC3CCCCC3)o2)cc1	97.8	4.89*	119.2	12.4	-21.1	110.8
Cc1nnc(SCc2nc3ccccc3s2)n1N	141.3*	1.6	134.2*	-50.1	-36.9	90.6
CCCCOc1ccc(C(=O)NC)cc1	98.7	1.68	100.0	4.6	-2.3	·
O=C(CN1C(=O)c2ccccc2S1(=O)=O)NC(Nc1ccccc1F)C(Cl)(Cl)Cl (stereo not given)	104.0	·	106.5	1.7	-6.6	0.1
C=C(C(=O)c1ccccc1)C(C)C(=C)C(=O)c1ccccc1	94.0	8.52*	83.2	6.4	18.5	-41.2
COc1ccc(-c2coc3cc(OC)cc(OC)c3c2=O)cc1	·	1.76	127.6	·	-31.7	26.9
O=C1c2ccccc2C(=O)N1CCCc1c[nH]c2ccccc12	88.6	1.29	112.0	15.8	-13.4	10.3
COC(=O)c1ccc(C(NC(=O)OCc2ccccc2)/C(F)=C/[C@@H](C)C(=O)NCc2ccc(OC)c(OC)c2)cc1 (stereo not given in full)	98.7	0.97	99.9	-1.3	0.1	12.8
C/C(O)=C(/C#N)c1nc2ccccc2[nH]1	104.7	1.16	101.6	0.6	-1.7	·
O=C(COC(=O)c1n[nH]c2ccccc12)Nc1cccc(S(=O)(=O)N2CCOCC2)c1	94.6	1.04	85.0	14.2	14.4	-3.3
CCc1c(C)nc2cc(-c3ccc(OC)cc3)[nH]n2c1=O	107.0	2.26	129.9*	-1.6	-33.4	111.9
CC(C)CCN(C(=O)Nc1ccc(Cl)cc1)C1CCN(C(C)C)CC1	100.3	1.26	101.8	1.8	-2.5	11.5
CS(=O)(=O)Nc1ccc(C(=O)Nc2ccc3c(c2)OCCO3)cc1	111.7	1.84	117.5	-5.5	-19.1	39.5
CCn1nnnc1SCC(=O)Nc1ccc2c(c1)OCCO2	116.5	2.35	139.2*	-15.7	-39.1	44.9
CNC(=O)c1cc2c(s1)CCCCCC2	97.5	1.14	99.9	5.7	0.1	-6.9
COc1cc(OC)c(OC)cc1/C=C/c1cc(C(F)(F)F)[nH]c(=O)n1	93.7	1.02	92.0	11.1	7.5	-5.4
CCN(CC)S(=O)(=O)c1cc(C(=O)OCC(=O)Nc2ccc(-c3nc4ccc(C)cc4s3)cc2)ccc1F	72.1	5.98*	145.3*	37.7	-49.6	143.3*
CC(C)C(=O)Nc1cccc(C(=O)Nc2nnc(C(C)C)s2)c1	106.0	2.21	146.3*	-4.1	-53.8	25.1
CC(C)CC(=O)Nc1ccc(-c2nc3ccccc3c(=O)[nH]2)cc1	79.5	1.28	139.7*	23.9	-42.2	183.8*
O=c1nc2c(-c3ccccc3F)n[nH]n2c2ccccc12	123.5	1.73	133.9*	-23.5	-37.0	5.1
SMILES	STAT3 act	NF-kB expr up	STAT1 activator	STAT3 blocker	STAT1 inh	APP 5'UTR act
O=C(Nc1ccn(Cc2ccccc2)n1)c1ccc2c(c1)OCO2	108.0	1.76	123.1	0.8	-24.8	42.5
O=C(CSC(=S)N1CCSCC1)c1ccccc1	79.7	6.17*	137.3*	30.2	-40.4	112.9
CN(CC(=O)N1CCc2ccccc21)S(=O)(=O)c1cccs1	116.1	1.79	129.9*	-10.4	-32.4	11.4
Cc1c(C#N)c(O)n(CCO)c(=O)c1N=Nc1ccc(S(N)(=O)=O)cc1	101.4	1	95.4	10.2	4.3	13.8
CCOc1ccc(N2Cc3ccccc3C2)cc1	96.0	·	141.0*	7.3	-44.8	104.7
CN(C)c1ncccc1-c1nc2ccccc2s1	104.3	1.01	98.7	-3.5	1.3	6.8
CC(C)Nc1ncnc2c1cnn2-c1ccccc1	81.0	4.04*	135.6*	28.0	-39.8	118.6
O=C(Nc1ncc(Cc2ccc(SC(F)F)cc2)s1)c1ccccc1	101.8	3.58*	120.4	4.3	-22.4	-86.2
COc1ccc(-n2c(C)cc(C(=O)CSc3ccc(NC(C)=O)cc3)c2C)cc1	101.6	1.33	106.4	-0.6	-7.4	7.3
COC1=CCC2([N+](=O)[O-])CN(CCO)CC1([N+](=O)[O-])C2 (stereo not given)	101.9	0.98	100.2	1.8	-0.3	1.9
COc1ccc(C2Nc3ccccc3C(=O)N2c2ccc(C)cc2)cc1COc1ccccn1 (stereo not given)	112.5	2	130.8*	-12.6	-34.5	119.9
CC(C)c1ccc(/C=C/c2ccc(=O)n(C)n2)cc1	73.6	7.47*	130.8*	35.9	-37.2	121.8
CCOC1=NN(c2ccccc2)C(=O)/C1=C\N(C)C	94.0	1.25	100.7	10.7	-1.9	11.5
COc1ccc(C(CC(=O)Nc2cc(OC)cc(OC)c2)n2cccc2)cc1 (stereo not given)	101.6	0.87	100.0	-1.6	-0.1	16.9
Nc1nc(CSC(=S)N2CCOCC2)nc(Nc2ccccc2)n1	121.5	1.66	131.3*	-22.4	-35.1	42.2
COc1cc([N+](=O)[O-])ccc1NC(=O)CSc1nc2ccccc2n1-c1ccccc1	117.8	4.24*	96.3	-24.3	4.2	13.2
COc1ccc(/C=C/C(=O)c2cc3c(cc2N)OCO3)cc1	91.8	3.77*	111.0	12.0	-12.4	145.2*
CCOC(=O)c1nc(NCCc2ccccc2)sc1C	98.5	2.39	132.1*	6.4	-34.3	14.8
O=C(COc1ccccc1[N+](=O)[O-])Nc1ccc2c(c1)OCO2	103.3	·	150.1*	2.4	-54.0	105.7
COc1ccc(O)c(C(=O)CC(=O)c2ccccc2C)c1	88.3	2.32	145.1*	18.8	-50.2	76.9
COc1ccc(C(=O)Nc2nc(-c3cccs3)c(NC(C)=O)s2)cc1	95.6	2.04	78.8	6.6	25.2	-14.9
N#C/C(=C\c1ccc(N2CCOCC2)c([N+](=O)[O-])c1)c1nc2ccccc2[nH]1	117.9	0.46	102.8	-21.2	-3.1	40.8
N#C/C(=C\c1c[nH]c2ccccc12)C(=O)NCC1CCCO1 (stereo not given)	81.0	1.42	119.5	26.1	-22.9	24.2
